Experimental findings from ChEMBL document CHEMBL1765020, “Synthesis and structure-affinity relationships of novel dibenzylideneacetone derivatives as probes for β-amyloid plaques” (J Med Chem, 2011) are described below.

The test is described as follows: Displacement of [125I]IMPY from amyloid beta (1 to 42) aggregate after 2 hrs by gamma counting. The method, boiled down:
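Competition binding in 1 mL PBS (0.2 M, pH 7.4). Aggregated Aβ1-42 fibrils (60 nM final) with [125I]IMPY and inhibitor at 10^-5 to 10^-10 M, added in ethanol. Nonspecific binding was defined with 1 μM IMPY. Incubated 2 h at 37 °C with shaking, then vacuum-filtered through glass fibre filters and the bound fraction gamma-counted. IC50 was converted to Ki by Cheng-Prusoff; triplicate, mean ± SD.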
On the technique in general: Loss of bound radioactivity is the signal in a displacement assay; it reports binding, not function.

pKi: −log10 of the molar value.

What is called pKi is the negative decadic logarithm of the Ki, by convention in mol/L. Turning to `CN(C)c1ccc(/C=C/C(=O)/C=C/c2ccc(I)nc2)cc1`, the negative-log Ki (pKi) is 8.32.
The result for `CN(C)c1ccc(/C=C/C(=O)/C=C/c2cccs2)cc1` reads 8.28.
The result for `CN(C)c1ccc(/C=C/C(=O)/C=C/c2ccc(O)cc2)cc1` reads 8.17; that for `COc1cc(/C=C/C(=O)/C=C/c2ccc(N(C)C)cc2)ccc1OCc1ccccc1`, 8.39; that for `COc1ccc(/C=C/C(=O)/C=C/c2ccc(N(C)C)cc2)cc1`, 9.15.
The result for `CN(C)c1ccc(/C=C/C(=O)/C=C/c2ccc(Br)cc2)cc1` reads 8.55; that for `CN(C)c1ccc(/C=C/C(=O)/C=C/c2ccc3[nH]ccc3c2)cc1`, 8.38.
With `CN(C)c1ccc(/C=C/C(=O)/C=C/c2cccc(F)c2)cc1`, the pKi is 8.92.
The compound `CNc1ccc(/C=C/C(=O)/C=C/c2ccc(N(C)C)cc2)cc1` showed a negative-log Ki (pKi) of 8.54.
`COc1cc(/C=C/C(=O)/C=C/c2ccc(N(C)C)cc2)cc(OC)c1` showed a pKi of 8.33.
The result for `COc1cc(OC)c(/C=C/C(=O)/C=C/c2ccc(N(C)C)cc2)c(OC)c1` reads 7.41; that for `CN(C)c1ccc(/C=C/C(=O)/C=C/c2ccccc2[N+](=O)[O-])cc1`, 7.73.
Regarding `CN(C)c1ccc(/C=C/C(=O)/C=C/c2ccc(OCCOCCF)cc2)cc1`, the pKi is 8.36.
The compound `CN(C)c1ccc(/C=C/C(=O)/C=C/c2ccccc2)cc1` showed a negative logarithm of the Ki (pKi) of 8.92.
